In ChEMBL document CHEMBL3046000, “Design and synthesis of 1-(benzothiazol-5-yl)-1H-1,2,4-triazol-5-ones as protoporphyrinogen oxidase inhibitors” (Bioorg Med Chem, 2013):
pKi: −log10 of the molar value.

Assays:
[1] = system: Sonchus asper; assay: Post-emergence herbicidal activity against Sonchus asper assessed as plant growth inhibition at 75 g ai/ha; type: functional; details: read-out: GI
Method in brief: (§1)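 Compounds formulated as 100 g/L emulsifiable concentrates in DMF with Tween-80 as emulsifier, then diluted with water. Sprayed post-emergence onto pot-grown plants in a greenhouse, with broadleaf weeds at the 2-leaf stage and grasses at the 1-leaf stage. Clay soil with 1.6% organic matter and CEC 12.1 […]; relative humidity about 50%. Rate (g ai/ha) = active ingredient ÷ pot surface area. Untreated and DMF + Tween-80 solvent controls.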

[2] = system: Solanum nigrum; assay: Post-emergence herbicidal activity against Solanum nigrum (black nightshade) assessed as plant growth inhibition at 75 g ai/ha; type: functional; details: read-out: GI; method in brief: as §1
[3] = system: Cerastium arvense; assay: Post-emergence herbicidal activity against Cerastium arvense assessed as plant growth inhibition at 75 g ai/ha; type: functional; details: read-out: GI; method in brief: as §1
[4] = system: Setaria faberi; assay: Post-emergence herbicidal activity against Setaria faberi (Giant Foxtail) seedlings assessed as plant growth inhibition at 37.5 g ai/ha measured 15 days after compound treatment under greenhouse conditions; type: functional; details: 360 h, read-out: GI
[5] = Phytotoxicity against four-leaf stage Zea mays cv. Anjou (maize) plants assessed as plant growth inhibition at 150 g ai/ha applied through spraying measured 30 days after compound treatment under greenhouse conditions; type: organism-based; details: in vivo, read-out: GI
[6] = Phytotoxicity against 4-leaf stage Glycine max (soybean) plants assessed as plant growth inhibition at 150 g ai/ha applied through spraying measured 30 days after compound treatment under greenhouse conditions; type: organism-based; details: in vivo, read-out: GI
[7] = system: Amaranthus retroflexus; assay: Post emergence herbicidal activity against Amaranthus retroflexus seedlings assessed as plant growth inhibition at 150 g ai/ha measured 15 days after compound treatment under greenhouse conditions; type: functional; details: 360 h, read-out: GI
[8] = system: Symphyotrichum subulatum; assay: Post-emergence herbicidal activity against Symphyotrichum subulatum assessed as plant growth inhibition at 75 g ai/ha; type: functional; details: read-out: GI; method in brief: as §1
[9] = Phytotoxicity against four-leaf stage Brassica napus (oilseed rape) plants assessed as plant growth inhibition at 150 g ai/ha applied through spraying measured 30 days after compound treatment under greenhouse conditions; type: organism-based; details: in vivo, read-out: GI
[10] = system: Veronica polita; assay: Post-emergence herbicidal activity against Veronica polita assessed as plant growth inhibition at 75 g ai/ha; type: functional; details: read-out: GI; method in brief: as §1
[11] = system: Amaranthus spinosus; assay: Post-emergence herbicidal activity against Amaranthus spinosus assessed as plant growth inhibition at 75 g ai/ha; type: functional; details: read-out: GI; method in brief: as §1
[12] = system: Ammannia baccifera; assay: Post-emergence herbicidal activity against Ammannia baccifera assessed as plant growth inhibition at 75 g ai/ha; type: functional; details: read-out: GI; method in brief: as §1
[13] = system: Chenopodium album; assay: Post-emergence herbicidal activity against Chenopodium album seedlings assessed as plant growth inhibition at 37.5 g ai/ha measured 15 days after compound treatment under greenhouse conditions; type: functional; details: 360 h, read-out: GI
[14] = system: Alkekengi officinarum; assay: Post-emergence herbicidal activity against Physalis alkekengi assessed as plant growth inhibition at 75 g ai/ha; type: functional; details: read-out: GI; method in brief: as §1
[15] = system: Capsella bursa-pastoris; assay: Post-emergence herbicidal activity against Capsella bursa-pastoris assessed as plant growth inhibition at 75 g ai/ha; type: functional; details: read-out: GI; method in brief: as §1
[16] = system: Ludwigia prostrata; assay: Post-emergence herbicidal activity against Ludwigia prostrata assessed as plant growth inhibition at 75 g ai/ha; type: functional; details: read-out: GI; method in brief: as §1
[17] = system: Echinochloa crus-galli; assay: Post emergence herbicidal activity against Echinochloa crus-galli (barnyard grass) seedlings assessed as plant growth inhibition at 75 g ai/ha measured 15 days after compound treatment under greenhouse conditions; type: functional; details: 360 h, read-out: GI
[18] = system: Myosoton aquaticum; assay: Post-emergence herbicidal activity against Myosoton aquaticum assessed as plant growth inhibition at 75 g ai/ha; type: functional; details: read-out: GI; method in brief: as §1
[19] = system: Setaria faberi; assay: Post-emergence herbicidal activity against Setaria faberi (Giant Foxtail) seedlings assessed as plant growth inhibition at 150 g ai/ha measured 15 days after compound treatment under greenhouse conditions; type: functional; details: 360 h, read-out: GI
[20] = Phytotoxicity against 4-leaf stage Triticum aestivum (wheat) plants assessed as plant growth inhibition at 150 g ai/ha applied through spraying measured 30 days after compound treatment under greenhouse conditions; type: organism-based; details: in vivo, read-out: GI
[21] = system: Digitaria sanguinalis; assay: Post-emergence herbicidal activity against Digitaria sanguinalis (hairy crabgrass) seedlings assessed as plant growth inhibition at 37.5 g ai/ha measured 15 days after compound treatment under greenhouse conditions; type: functional; details: 360 h, read-out: GI
[22] = Phytotoxicity against four-leaf stage Oryza sativa (rice) plants assessed as plant growth inhibition at 150 g ai/ha applied through spraying measured 30 days after compound treatment under greenhouse conditions; type: organism-based; details: in vivo, read-out: GI
[23] = system: Brassica juncea; assay: Post-emergence herbicidal activity against Brassica juncea seedlings assessed as plant growth inhibition at 75 g ai/ha measured 15 days after compound treatment under greenhouse conditions; type: functional; details: 360 h, read-out: GI
[24] = system: Brassica juncea; assay: Post-emergence herbicidal activity against Brassica juncea seedlings assessed as plant growth inhibition at 150 g ai/ha measured 15 days after compound treatment under greenhouse conditions; type: functional; details: 360 h, read-out: GI
[25] = system: Phytolacca acinosa; assay: Post-emergence herbicidal activity against Raddix phytolaccae assessed as plant growth inhibition at 75 g ai/ha; type: functional; details: read-out: GI; method in brief: as §1
[26] = system: Amaranthus retroflexus; assay: Post emergence herbicidal activity against Amaranthus retroflexus seedlings assessed as plant growth inhibition at 37.5 g ai/ha measured 15 days after compound treatment under greenhouse conditions; type: functional; details: 360 h, read-out: GI
[27] = system: Echinochloa crus-galli; assay: Post emergence herbicidal activity against Echinochloa crus-galli (barnyard grass) seedlings assessed as plant growth inhibition at 37.5 g ai/ha measured 15 days after compound treatment under greenhouse conditions; type: functional; details: 360 h, read-out: GI
[28] = system: Digitaria sanguinalis; assay: Post-emergence herbicidal activity against Digitaria sanguinalis (hairy crabgrass) seedlings assessed as plant growth inhibition at 75 g ai/ha measured 15 days after compound treatment under greenhouse conditions; type: functional; details: 360 h, read-out: GI
[29] = molecular target: T1, Protoporphyrinogen oxidase, chloroplastic (Nicotiana tabacum, UniProt O24163); assay: Inhibition of Nicotiana tabacum (tobacco) recombinant PPO assessed as protoporphyrin IX formation at room temperature by fluorimetric assay
T1 sequence (O24163 whole entry): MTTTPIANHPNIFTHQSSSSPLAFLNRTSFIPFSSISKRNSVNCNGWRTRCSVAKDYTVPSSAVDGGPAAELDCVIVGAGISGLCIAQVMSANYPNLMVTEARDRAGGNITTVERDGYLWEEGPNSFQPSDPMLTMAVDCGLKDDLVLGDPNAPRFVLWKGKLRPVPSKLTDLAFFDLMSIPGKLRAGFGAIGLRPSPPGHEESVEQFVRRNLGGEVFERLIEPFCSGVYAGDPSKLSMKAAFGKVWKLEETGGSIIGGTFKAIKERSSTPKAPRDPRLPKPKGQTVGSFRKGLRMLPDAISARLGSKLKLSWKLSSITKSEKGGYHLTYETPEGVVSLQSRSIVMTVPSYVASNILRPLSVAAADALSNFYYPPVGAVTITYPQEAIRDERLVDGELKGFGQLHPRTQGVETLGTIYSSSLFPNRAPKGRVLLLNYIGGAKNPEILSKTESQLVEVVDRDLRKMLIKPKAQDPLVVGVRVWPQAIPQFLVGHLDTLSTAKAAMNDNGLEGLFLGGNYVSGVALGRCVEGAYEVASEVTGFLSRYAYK

[30] = Phytotoxicity against four-leaf stage Gossypium hirsutum (cotton) plants assessed as plant growth inhibition at 150 g ai/ha applied through spraying measured 30 days after compound treatment under greenhouse conditions; type: organism-based; details: in vivo, read-out: GI
[31] = system: Brassica juncea; assay: Post-emergence herbicidal activity against Brassica juncea seedlings assessed as plant growth inhibition at 37.5 g ai/ha measured 15 days after compound treatment under greenhouse conditions; type: functional; details: 360 h, read-out: GI
[32] = Phytotoxicity against 4-leaf stage Glycine max (soybean) plants assessed as plant growth inhibition at 75 g ai/ha applied through spraying measured 30 days after compound treatment under greenhouse conditions; type: organism-based; details: in vivo, read-out: GI
[33] = system: Amaranthus retroflexus; assay: Post emergence herbicidal activity against Amaranthus retroflexus seedlings assessed as plant growth inhibition at 75 g ai/ha measured 15 days after compound treatment under greenhouse conditions; type: functional; details: 360 h, read-out: GI
[34] = system: Commelina communis; assay: Post-emergence herbicidal activity against Commelina communis (Asiatic dayflower) assessed as plant growth inhibition at 75 g ai/ha; type: functional; details: read-out: GI; method in brief: as §1
[35] = system: Chenopodium album; assay: Post-emergence herbicidal activity against Chenopodium album seedlings assessed as plant growth inhibition at 75 g ai/ha measured 15 days after compound treatment under greenhouse conditions; type: functional; details: 360 h, read-out: GI
[36] = system: Senna tora; assay: Post-emergence herbicidal activity against Senna tora assessed as plant growth inhibition at 75 g ai/ha; type: functional; details: read-out: GI; method in brief: as §1
[37] = system: Echinochloa crus-galli; assay: Post emergence herbicidal activity against Echinochloa crus-galli (barnyard grass) seedlings assessed as plant growth inhibition at 150 g ai/ha measured 15 days after compound treatment under greenhouse conditions; type: functional; details: 360 h, read-out: GI
[38] = system: Chenopodium album; assay: Post-emergence herbicidal activity against Chenopodium album seedlings assessed as plant growth inhibition at 150 g ai/ha measured 15 days after compound treatment under greenhouse conditions; type: functional; details: 360 h, read-out: GI
[39] = system: Eleusine indica; assay: Post-emergence herbicidal activity against Eleusine indica assessed as plant growth inhibition at 75 g ai/ha; type: functional; details: read-out: GI; method in brief: as §1
[40] = system: Digitaria sanguinalis; assay: Post-emergence herbicidal activity against Digitaria sanguinalis (hairy crabgrass) seedlings assessed as plant growth inhibition at 150 g ai/ha measured 15 days after compound treatment under greenhouse conditions; type: functional; details: 360 h, read-out: GI
[41] = system: Boehmeria nivea; assay: Post-emergence herbicidal activity against Boehmeria nivea assessed as plant growth inhibition at 75 g ai/ha; type: functional; details: read-out: GI; method in brief: as §1
[42] = system: Setaria faberi; assay: Post-emergence herbicidal activity against Setaria faberi (Giant Foxtail) seedlings assessed as plant growth inhibition at 75 g ai/ha measured 15 days after compound treatment under greenhouse conditions; type: functional; details: 360 h, read-out: GI
[43] = system: Polygonum humifusum; assay: Post-emergence herbicidal activity against Polygonum humifusum assessed as plant growth inhibition at 75 g ai/ha; type: functional; details: read-out: GI; method in brief: as §1

Compound: Cc1nn(-c2cc(NS(C)(=O)=O)c(Cl)cc2Cl)c(=O)n1C(F)F [SULFENTRAZONE]
- inhibition of growth at 75 g/ha [1]: 100%
- inhibition of growth at 75 g/ha [2]: 100%
- inhibition of growth at 75 g/ha [3]: > 90%
- inhibition of growth at 37.5 g/ha [4]: 60%
- inhibition at 720 h [5]: 70%
- inhibition at 720 h [6]: 20%
- inhibition of growth at 150 g/ha [7]: ≥ 90%
- inhibition of growth at 75 g/ha [8]: 100%
- inhibition at 720 h [9]: 100%
- inhibition of growth at 75 g/ha [10]: 100%
- inhibition of growth at 75 g/ha [11]: 100%
- inhibition of growth at 75 g/ha [12]: 100%
- inhibition of growth at 37.5 g/ha [13]: 60%
- inhibition of growth at 75 g/ha [14]: 100%
- inhibition of growth at 75 g/ha [15]: 100%
- inhibition of growth at 75 g/ha [16]: 100%
- inhibition of growth at 75 g/ha [17]: ≥ 90%
- inhibition of growth at 75 g/ha [18]: > 90%
- inhibition of growth at 150 g/ha [19]: ≥ 90%
- inhibition at 720 h [20]: 20%
- inhibition of growth at 37.5 g/ha [21]: < 50%
- inhibition at 720 h [22]: 70%
- inhibition of growth at 75 g/ha [23]: ≥ 90%
- inhibition of growth at 150 g/ha [24]: ≥ 90%
- inhibition of growth at 75 g/ha [25]: 100%
- inhibition of growth at 37.5 g/ha [26]: 80%
- inhibition of growth at 37.5 g/ha [27]: 80%
- inhibition of growth at 75 g/ha [28]: 50%
- pKi [29]: 7.52
- inhibition at 720 h [30]: 100%
- inhibition of growth at 37.5 g/ha [31]: 80%
- inhibition at 720 h [32]: 10%
- inhibition of growth at 75 g/ha [33]: ≥ 90%
- inhibition of growth at 75 g/ha [34]: 100%
- inhibition of growth at 75 g/ha [35]: ≥ 90%
- inhibition of growth at 75 g/ha [36]: > 90%
- inhibition of growth at 150 g/ha [37]: ≥ 90%
- inhibition of growth at 150 g/ha [38]: ≥ 90%
- inhibition of growth at 75 g/ha [39]: 100%
- inhibition of growth at 150 g/ha [40]: 60%
- inhibition of growth at 75 g/ha [41]: 100%
- inhibition of growth at 75 g/ha [42]: 80%
- inhibition of growth at 75 g/ha [43]: 100%
